Holding throughout (conditions): in vivo
The subject of data set [1] is Lung. Nature of the data set: Biodistribution in lung of B16F0 tumor bearing C57BL/6J mouse at 0.37-0.74 MBq, iv after 24 hrs. It is filed as ADME, organism-based. In a few lines: (§1)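 Female C57BL/6J mice (15-18 g) were given B16F0 cells subcutaneously in the left flank (0.1 mL of 3 × 10⁶ viable cells/mL in Ca²⁺/Mg²⁺-free PBS) at 6-7 weeks and used after ten days. [¹²³I]benzamide (0.37-0.74 MBq, 100 µL, saline) was injected via the tail vein. Groups of n = 5 were killed by CO₂ and cervical dislocation. Organs were weighed and γ-counted, and the carcass was counted too.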

Data set [2] has as its system Kidney. The data set can be described thus: Biodistribution in kidney of B16F0 tumor bearing C57BL/6J mouse at 0.37-0.74 MBq, iv after 24 hrs. It counts as ADME, organism-based. The method in brief:
as §1

The subject of data set [3] is Heart. The data set can be described thus: Biodistribution in heart of B16F0 tumor bearing C57BL/6J mouse at 0.37-0.74 MBq, iv after 24 hrs. It counts as ADME, organism-based. In a few lines:
as §1

The test system of data set [4] is Blood. The data set can be described thus: Biodistribution in blood of B16F0 tumor bearing C57BL/6J mouse at 0.37-0.74 MBq, iv after 6 hrs. It is filed as ADME, organism-based. The method in brief:
as §1

The test system of data set [5] is Liver. Nature of the data set: Biodistribution in liver of B16F0 tumor bearing C57BL/6J mouse at 0.37-0.74 MBq, iv after 6 hrs. It counts as ADME, organism-based. The method in brief: as §1
In data set [6] the test system is Liver. Nature of the data set: Biodistribution in liver of B16F0 tumor bearing C57BL/6J mouse at 0.37-0.74 MBq, iv after 24 hrs. It is filed as ADME, organism-based. In a few lines: as §1
Data set [7] deals with Blood. The data set can be described thus: Biodistribution in blood of B16F0 tumor bearing C57BL/6J mouse at 0.37-0.74 MBq, iv after 24 hrs. It counts as ADME, organism-based. In a few lines:
as §1

Data set [8] deals with Blood. Nature of the data set: Biodistribution in blood of B16F0 tumor bearing C57BL/6J mouse at 0.37-0.74 MBq, iv after 1 hr. It counts as ADME, organism-based. In a few lines: as §1
The subject of data set [9] is Brain. The data set can be described thus: Biodistribution in brain of B16F0 tumor bearing C57BL/6J mouse at 0.37-0.74 MBq, iv after 1 hr. It counts as ADME, organism-based. In a few lines: as §1
Data set [10] in a line: Biodistribution in melanoma of B16F0 tumor bearing C57BL/6J mouse at 0.37-0.74 MBq, iv after 6 hrs. It is filed as ADME, organism-based, B16-F0. The method in brief: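 Female C57BL/6J mice (15-18 g) carrying s.c. B16F0 flank tumors (0.1 mL of 3 × 10⁶ viable cells per mL in Ca²⁺/Mg²⁺-free PBS, inoculated at 6-7 weeks, used 10 days later). [¹²³I]tracer 0.37-0.74 MBq in saline, 100 µL, tail-vein i.v. Groups of n = 5 killed at 1-72 h. Organs weighed and γ-counted, carcass activity also counted, values as %ID/g.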

The nature of data set [11]: Biodistribution in melanoma of B16F0 tumor bearing C57BL/6J mouse at 0.37-0.74 MBq, iv after 24 hrs. It counts as ADME, organism-based, B16-F0. The method in brief: as §1
The nature of data set [12]: Biodistribution in melanoma of B16F0 tumor bearing C57BL/6J mouse at 0.37-0.74 MBq, iv after 1 hr. It counts as ADME, organism-based, B16-F0. The method in brief: as §1
In data set [13] the test system is Kidney. The data set can be described thus: Biodistribution in kidney of B16F0 tumor bearing C57BL/6J mouse at 0.37-0.74 MBq, iv after 6 hrs. It counts as ADME, organism-based. In a few lines:
as §1

The test system of data set [14] is Kidney. The data set can be described thus: Biodistribution in kidney of B16F0 tumor bearing C57BL/6J mouse at 0.37-0.74 MBq, iv after 1 hr. It is filed as ADME, organism-based. In a few lines:
as §1

The subject of data set [15] is Heart. The data set can be described thus: Biodistribution in heart of B16F0 tumor bearing C57BL/6J mouse at 0.37-0.74 MBq, iv after 1 hr. It is filed as ADME, organism-based. The method in brief:
as §1

Data set [16] has as its system Heart. Nature of the data set: Biodistribution in heart of B16F0 tumor bearing C57BL/6J mouse at 0.37-0.74 MBq, iv after 6 hrs. It is filed as ADME, organism-based. In a few lines:
as §1

Data set [17] relates to Lung. The data set can be described thus: Biodistribution in lung of B16F0 tumor bearing C57BL/6J mouse at 0.37-0.74 MBq, iv after 1 hr. It counts as ADME, organism-based. The method in brief: as §1
For data set [18], the system named is Liver. Nature of the data set: Biodistribution in liver of B16F0 tumor bearing C57BL/6J mouse at 0.37-0.74 MBq, iv after 1 hr. It is filed as ADME, organism-based. In a few lines:
as §1

In data set [19] the test system is Lung. Nature of the data set: Biodistribution in lung of B16F0 tumor bearing C57BL/6J mouse at 0.37-0.74 MBq, iv after 6 hrs. It counts as ADME, organism-based. The method in brief: as §1
Data set [20] has as its system Brain. The data set can be described thus: Biodistribution in brain of B16F0 tumor bearing C57BL/6J mouse at 0.37-0.74 MBq, iv after 6 hrs. It counts as ADME, organism-based. The method in brief: as §1

Drug uptake data for 3 compounds are collected here from ChEMBL document CHEMBL1146219, “Synthesis and evaluation of novel radioiodinated benzamides for malignant melanoma” (J Med Chem, 2007).

Regarding `CCN(CC)CCNC(=O)c1cc([123I])c(NS(=O)(=O)c2ccc(C)cc2)cc1OC`, the Drug uptake in the data set with Lung [1] is listed as 0.05 % ID/g; in the data set with Kidney [2] it was 0.06 % ID/g; in the data set with Heart [3], 0.03 % ID/g; with Blood [4], 0.33 % ID/g; with Liver [5], 1.5 % ID/g; in the data set with Liver [6], 0.21 % ID/g. Besides, the Drug uptake in the data set on Blood [7] turned out to be 0.05 % ID/g; in the data set on Blood [8], 0.74 % ID/g; with Brain [9], 0.03 % ID/g; in data set [10] it was 2.6 % ID/g; in [11], 1.4 % ID/g; in [12], 4.2 % ID/g. Also, the Drug uptake with Kidney [13] turned out to be 0.36 % ID/g; in the data set with Kidney [14] it was 1.2 % ID/g; in the data set on Heart [15], 0.28 % ID/g; in the data set on Heart [16], 0.11 % ID/g; with Lung [17] it was 0.62 % ID/g; in the data set with Liver [18] it was 3.8 % ID/g. In the data set with Lung [19], this compound came in with a Drug uptake of 0.22 % ID/g.
As to `CCN(CC)CCNC(=O)c1cc([123I])c(NS(C)(=O)=O)cc1OC`, the Drug uptake with Lung [1] was 0.03 % ID/g; in the data set on Kidney [2] it was 0.06 % ID/g; in the data set with Heart [3], 0.04 % ID/g; in the data set on Blood [4] it was 0.49 % ID/g; in the data set on Liver [5], 1.2 % ID/g; in the data set with Liver [6] it was 0.28 % ID/g. Further, the Drug uptake amounted to 0.01 % ID/g with Blood [7]; 0.77 % ID/g in the data set with Blood [8]; 0.05 % ID/g in the data set on Brain [9]; 3.6 % ID/g in data set [10]; 1.7 % ID/g in [11]; 5.4 % ID/g in data set [12]. Also, the Drug uptake in the data set with Kidney [13] is reported as 0.49 % ID/g; with Kidney [14], 1.3 % ID/g; with Brain [20], 0.02 % ID/g; in the data set on Heart [15] it was 0.42 % ID/g; with Heart [16] it was 0.19 % ID/g; in the data set on Lung [17], 0.67 % ID/g. For the same compound, the Drug uptake in the data set with Liver [18] is 2.3 % ID/g; in the data set with Lung [19], 0.38 % ID/g.
As for `CCCCNCCCCNC(=O)c1cc([123I])c(NC(C)=O)cc1OC`, the Drug uptake was determined as 0.04 % ID/g with Lung [1]; 0.05 % ID/g in the data set on Kidney [2]; 0.06 % ID/g in the data set with Heart [3]; 0.47 % ID/g with Blood [4]; 1.3 % ID/g in the data set on Liver [5]; 0.45 % ID/g in the data set on Liver [6]. Besides, the Drug uptake is on record as 0.05 % ID/g with Blood [7]; 0.84 % ID/g in the data set with Blood [8]; 0.04 % ID/g in the data set on Brain [9]; 3.4 % ID/g in [10]; 2.2 % ID/g in data set [11]; 3.4 % ID/g in [12]. In addition, the Drug uptake in the data set on Kidney [13] worked out at 0.46 % ID/g; in the data set on Kidney [14], 3.26 % ID/g; in the data set on Brain [20], 0.02 % ID/g; in the data set with Heart [15] it was 0.64 % ID/g; in the data set on Heart [16] it was 0.28 % ID/g; in the data set with Lung [17], 2 % ID/g. Moreover, the Drug uptake turned out to be 6 % ID/g with Liver [18] and 0.45 % ID/g with Lung [19].
